Results collected from several papers.
Compare with care: the assays were run in different laboratories.
Target: SRSF protein kinase 1 (SRPK1, Homo sapiens, UniProt Q96SB4)

Cc1cc(NC(=O)c2cccc3cc(-c4cccc5[nH]nc(N)c45)ccc23)ccc1F — activity vs control (enzyme activity, inhibitor; 0.1 µM): 98%
CCCCNc1ncc2c(-c3ccc(F)cc3)nn(C[C@H]3CC[C@H](N)CC3)c2n1 — inhibition (target engagement in cells, inhibitor, chemoproteomics; 20 mM): -21.7%
C[C@@H]1CN(c2cc(-c3nn(C)c4ccc(OC5(C)CC5)cc34)ncn2)C[C@H](C)O1 — remaining binding (cell-free assay, competition with immobilised ligand; 1 µM): 88%
FC(F)(F)Oc1cccc(-c2cnc3ccc(-c4ccncc4)nn23)c1 — activity vs control (enzyme activity, inhibitor, radiometric; 1 µM): 95%
O=C1Nc2ccc(Cl)cc2C1=Cc1cc(Cl)c(O)c(Cl)c1 — remaining signal (cell-free assay; 0.5 µM): 106%
c1ccc(CNc2nc(N3CCOc4ccccc43)nc3c2CCCC3)cc1 — inhibition (target engagement in cells, inhibitor, chemoproteomics; 20 mM): 4.3%
CCCCN(CCCC)C(=O)CN1C[C@H](c2cc(OC)c3c(c2)OCO3)[C@@H](C(=O)O)[C@@H]1CC(C)(C)CCC — remaining binding (cell-free assay, competition with immobilised ligand; 1 µM): 100%
CCCOc1ccc(OC)c(F)c1C(=O)c1ccc(C(=O)N[C@@H]2CNC[C@H]2NC(=O)c2ccc3[nH]ncc3c2)cc1 — remaining activity (enzyme activity, inhibitor; 10 µM): 97%
Nc1nc(NC2CCCCC2)sc1C(=O)c1ccccc1 — remaining activity (enzyme activity, inhibitor; 10 µM): 93%
CC(C)(C)c1nc2c(s1)c1nc(N)ncc1c1ccc(NS(=O)(=O)c3c(F)cccc3F)c(F)c12 — remaining activity (enzyme activity, inhibitor, radiometric; 1 µM): 99%
O=C(Nc1ccc(Oc2ccc(F)cc2)cc1)N1CCc2ncccc2[C@H]1c1ccc(F)cc1 — remaining binding (cell-free assay, competition with immobilised ligand; 1 µM): 94%
COc1cc2ncnc(Nc3ccc(Oc4ccccc4)cc3C)c2cc1OC — inhibition (enzyme activity, inhibitor; 1 µM): 0%
O=C(NS(=O)(=O)c1ccc(NCC2CCOCC2)c([N+](=O)[O-])c1)c1ccc(N2CCN(Cc3ccc(C(F)(F)F)cc3-c3ccc(Cl)cc3)CC2)cc1Oc1cnc2[nH]ccc2c1 — remaining binding (cell-free assay, competition with immobilised ligand; 1 µM): 100%
CCCS(=O)(=O)Nc1ccc(F)c(C(=O)c2c[nH]c3ncc(-c4ccc(Cl)cc4)cc23)c1F — inhibition (enzyme activity, inhibitor; 1 µM): < 10%
CNC(=O)c1cc(Oc2ccc(NC(=O)Nc3ccc(Cl)c(C(F)(F)F)c3)cc2)ccn1 — inhibition (enzyme activity, inhibitor; 10 µM): 6%
CN(C)c1ncnc(-c2ccc3nc(Nc4cc(CN5CCN(C(=O)CC(F)(F)F)CC5)ccn4)[nH]c3c2)c1Cl — remaining binding (cell-free assay, competition with immobilised ligand; 1 µM): 47%
Cn1c(=O)n(-c2ccc(C(C)(C)C#N)cc2)c2c3cc(-c4cnc5ccccc5c4)ccc3ncc21 — remaining activity (enzyme activity, inhibitor; 10 µM): 106%
Nc1ncnc2occ(-c3ccc(NC(=O)Nc4cc(C(F)(F)F)ccc4F)cc3)c12 — remaining signal (cell-free assay, inhibitor; 20 µM): 59%
N#CCCc1ccc2c(c1)-c1[nH]c3ccc([N+](=O)[O-])cc3c1CC(=O)N2 — remaining signal (cell-free assay; 0.5 µM): 107%
Cc1ccc(Nc2nccc(N(C)c3ccc4c(C)n(C)nc4c3)n2)cc1S(N)(=O)=O — inhibition (enzyme activity, inhibitor; 10 µM): -3%
CC(=O)N1CCC(c2ccc(C(=O)NC(=N)N)cc2C(F)(F)F)CC1 — remaining binding (cell-free assay, competition with immobilised ligand; 1 µM): 86%
Nc1nc(Nc2ccccc2)sc1C(=O)c1c(F)cccc1F — remaining activity (enzyme activity, inhibitor; 10 µM): 6%
Cc1c[nH]c2nccc(Oc3c(F)cc(Nc4cc(Cl)nc(N)n4)cc3F)c12 — remaining binding (cell-free assay, competition with immobilised ligand; 0.1 µM): 100%
O=C1NC(=O)c2cc(Nc3ccc(F)cc3)c(Nc3ccc(F)cc3)cc21 — remaining signal (cell-free assay; 0.5 µM): 102%
Cc1sc(C(=O)NC2COC2)cc1-n1cc(NC(=O)Nc2c(F)cccc2Cl)cn1 — remaining activity (enzyme activity, inhibitor; 10 µM): 96.9%
CC(C1CC1)n1cnc2c(NCc3cccc(C(F)(F)F)c3)nc(NCCN(C)C)nc21 (stereo not shown) — inhibition (enzyme activity, inhibitor; 5 µM): > 50%
CCN(CC)CCNC(=O)c1c(C)[nH]c(/C=C2\C(=O)Nc3ccc(F)cc32)c1C — inhibition (enzyme activity, inhibitor; 0.3 µM): -17%
COc1cc(Nc2cnc(C#N)c(O[C@H](C)CN(C)C)n2)ncc1-c1cnn(C)c1 — remaining activity (enzyme activity, inhibitor, radiometric; 10 µM): 88%
COc1cc2ncnc(Nc3ccc(F)c(Cl)c3)c2cc1OCCCN1CCOCC1 — remaining signal (cell-free assay; 0.5 µM): 98.3%
CCOc1cc(-c2nncn2C)ccc1Nc1ncc2cc(C)nc(NCC(C)(C)C)c2n1 — inhibition (enzyme activity, inhibitor, FRET; 1 µM): < 15%
FC(F)c1nc2ccccc2n1-c1nc(N2CCOCC2)nc(N2CCOCC2)n1 — remaining activity (enzyme activity, inhibitor; 10 µM): 92%
CC/C(=N\NC(=O)NCc1cccc(O)c1)c1ccc(O)c(C)c1O — inhibition (enzyme activity, inhibitor; 0.1 µM): -11.7%
O=S(=O)(NC1CCC(c2cc(F)ccc2F)(S(=O)(=O)c2ccc(Cl)cc2)CC1)C(F)(F)F (stereo not shown) — remaining binding (cell-free assay, competition with immobilised ligand; 1 µM): 100%
C=CC(=O)Nc1cc(Nc2nccc(Nc3cc(Cl)c(F)cc3C(C)(C)O)n2)c(OC)cc1N1CC[C@@H](N(C)C)C1 — inhibition (enzyme activity, inhibitor; 1 µM): 2%
